Measured values taken from ChEMBL document CHEMBL1124255, “7-substituted 5-amino-1-cyclopropyl-6,8-difluoro-1,4-dihydro-4-oxo-3- quinolinecarboxylic acids: synthesis and biological activity of a new class of quinolone antibacterials” (J Med Chem, 1988).
≈ marks a conversion by molar mass, not a printed value.

Legend:
[1] = system: Staphylococcus aureus; test: Antibacterial activity against Staphylococcus aureus UC76; format: functional
How it was run: (§1)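 Minimum inhibitory concentration measured by standard microtitration, run as part of a panel of 11 bacterial organisms.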

[2] = molecular target: DNA gyrase (Escherichia coli, UniProt P0AES4+P0AES6); test: 50% inhibitory concentration against DNA-gyrase; format: protein-complex assay
[3] = system: Escherichia coli; test: Antibacterial activity against Escherichia coli H560; format: functional; how it was run: as §1
[4] = system: Enterobacter cloacae; test: Antibacterial activity against Enterobacter cloacae MA2646; format: functional
[5] = system: Klebsiella pneumoniae; test: Antibacterial activity against Klebsiella pneumoniae MGH-2; format: functional; how it was run: as §1
[6] = system: Pseudomonas aeruginosa; test: Antibacterial activity against Pseudomonas aeruginosa UI-18; format: functional; how it was run: as §1
[7] = system: Providencia rettgeri; test: Antibacterial activity against Providencia rettgeri M1771; format: functional; how it was run: as §1
[8] = system: Staphylococcus aureus; test: Antibacterial activity against Staphylococcus aureus H-228; format: functional; how it was run: as §1
[9] = system: Escherichia coli; test: Antibacterial activity against Escherichia coli Vogel; format: functional; how it was run: as §1
[10] = system: Streptococcus pneumoniae; test: Antibacterial activity against Streptococcus pneumoniae SV-1; format: functional; how it was run: as §1
[11] = system: Streptococcus pyogenes; test: Antibacterial activity against Streptococcus pyogenes C203; format: functional; how it was run: as §1
[12] = system: Enterococcus faecalis; test: Antibacterial activity against Streptococcus faecalis MGH-2; format: functional; how it was run: as §1
[13] = system: Escherichia coli; test: Median protective dose against Escherichia coli, determined in acute, lethal systemic infection in female charles river CD-1 mice (po); format: functional; details: Escherichia coli, po; read-out: PD50
How it was run: (§2)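 Female Charles River CD-1 mice (18-22 g) were challenged intraperitoneally with about 100 median lethal doses in 0.5 mL 5% hog gastric mucin. Single compound doses in a twofold rising series were given in 0.5 mL at the time of challenge: sc as aqueous solution, po by gavage in 5% gum acacia. Groups of eight mice were used per dose. PD50 was estimated from survival percentages by log probit.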

[14] = system: Escherichia coli; test: Median protective dose against Escherichia coli, determined in acute, lethal systemic infection in female charles river CD-1 mice (sc); format: functional; details: read-out: PD50; how it was run: as §2

| SMILES | MIC [1] [µg/mL] | IC50 [2] [µM] | MIC [3] [µg/mL] | MIC [4] [µg/mL] | MIC [5] [µg/mL] | MIC [6] [µg/mL] | MIC [7] [µg/mL] | MIC [8] [µg/mL] | MIC [9] [µg/mL] | MIC [10] [µg/mL] | MIC [11] [µg/mL] | MIC [12] [µg/mL] | ED50 [13] [mg/kg] | ED50 [14] [mg/kg] |
| --- | --- | --- | --- | --- | --- | --- | --- | --- | --- | --- | --- | --- | --- | --- |
| CC(=O)Nc1c(F)c(N2CCNCC2)c(F)c2c1c(=O)c(C(=O)O)cn2C1CC1 | > 25 | > 246 | > 25 | > 25 | > 25 | > 25 | > 25 | > 25 | > 25 | > 25 | > 25 | > 25 | – | – |
| CN1CCN(c2c(F)c(N)c3c(=O)c(C(=O)O)cn(C4CC4)c3c2F)CC1 | 0.025 (≈ 0.0661 µM) | 7.4 | 0.003 (≈ 0.00793 µM) | 0.013 (≈ 0.0344 µM) | 0.013 (≈ 0.0344 µM) | 0.1 (≈ 0.264 µM) | 0.05 (≈ 0.132 µM) | 0.05 (≈ 0.132 µM) | 0.013 (≈ 0.0344 µM) | 0.2 (≈ 0.529 µM) | 0.4 (≈ 1.06 µM) | 0.1 (≈ 0.264 µM) | 2.2 | 1.1 |
| O=C(O)c1cn(C2CC2)c2cc(N3CCNCC3)c(F)cc2c1=O [CIPROFLOXACIN] | 0.2 (≈ 0.604 µM) | – | 0.025 (≈ 0.0754 µM) | – | 0.1 (≈ 0.302 µM) | 0.4 (≈ 1.21 µM) | 0.1 (≈ 0.302 µM) | 3.1 (≈ 9.36 µM) | – | 1.6 (≈ 4.83 µM) | 0.8 (≈ 2.41 µM) | 0.8 (≈ 2.41 µM) | 1.2 | 0.3 |
| CCNCC1CCN(c2c(F)c(NC(C)=O)c3c(=O)c(C(=O)O)cn(C4CC4)c3c2F)C1 (stereo not drawn) | 3.1 (≈ 6.91 µM) | > 223 | 12.5 (≈ 27.9 µM) | > 25 | > 25 | > 25 | > 25 | 12.5 (≈ 27.9 µM) | > 25 | 6.3 (≈ 14 µM) | 12.5 (≈ 27.9 µM) | 12.5 (≈ 27.9 µM) | – | – |
| CCNCC1CCN(c2c(F)c(NC)c3c(=O)c(C(=O)O)cn(C4CC4)c3c2F)C1 (stereo not drawn) | 0.025 (≈ 0.0595 µM) | 32.8 | 0.05 (≈ 0.119 µM) | 0.4 (≈ 0.951 µM) | 0.4 (≈ 0.951 µM) | 3.1 (≈ 7.37 µM) | 1.6 (≈ 3.81 µM) | 0.025 (≈ 0.0595 µM) | 0.2 (≈ 0.476 µM) | 0.025 (≈ 0.0595 µM) | 0.1 (≈ 0.238 µM) | 0.1 (≈ 0.238 µM) | 11 | 5 |
| CN1CCN(c2c(F)c(N(C)C)c3c(=O)c(C(=O)O)cn(C4CC4)c3c2F)CC1 | > 25 | > 492 | > 25 | > 25 | > 25 | > 25 | > 25 | > 25 | > 25 | > 25 | > 25 | > 25 | – | – |
| CC1COc2c(N3CCN(C)CC3)c(F)c(N)c3c(=O)c(C(=O)O)cn1c23 (stereo not drawn) | 0.2 (≈ 0.531 µM) | 69.1 | 0.1 (≈ 0.266 µM) | 0.8 (≈ 2.13 µM) | 0.4 (≈ 1.06 µM) | 0.8 (≈ 2.13 µM) | 1.6 (≈ 4.25 µM) | 0.8 (≈ 2.13 µM) | 0.2 (≈ 0.531 µM) | 3.1 (≈ 8.24 µM) | 3.1 (≈ 8.24 µM) | 1.6 (≈ 4.25 µM) | 7.5 | 4.6 |
| CNc1c(F)c(N2CCNCC2)c(F)c2c1c(=O)c(C(=O)O)cn2C1CC1 | 0.2 (≈ 0.529 µM) | 36.5 | 0.025 (≈ 0.0661 µM) | 0.1 (≈ 0.264 µM) | 0.1 (≈ 0.264 µM) | 1.6 (≈ 4.23 µM) | 0.8 (≈ 2.11 µM) | 0.8 (≈ 2.11 µM) | 0.1 (≈ 0.264 µM) | 0.8 (≈ 2.11 µM) | 3.1 (≈ 8.19 µM) | 1.6 (≈ 4.23 µM) | 1.5 | 0.8 |
